Neddylation inh = inhibitors of human cullin neddylation | P61081+Q13564 | TR-FRET cullin neddylation, biochemical | calls only at 25 µM | 360,000 compounds, 0.58% hits | AID 651699; in the data active = inhibition above about 36%
Target sequence (P61081 whole entry, looked up): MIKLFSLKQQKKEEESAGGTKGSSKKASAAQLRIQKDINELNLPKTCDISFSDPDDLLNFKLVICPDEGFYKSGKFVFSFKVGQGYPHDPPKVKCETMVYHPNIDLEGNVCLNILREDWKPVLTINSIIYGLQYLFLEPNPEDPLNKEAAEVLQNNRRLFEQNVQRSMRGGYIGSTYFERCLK
Target sequence (Q13564 whole entry, looked up): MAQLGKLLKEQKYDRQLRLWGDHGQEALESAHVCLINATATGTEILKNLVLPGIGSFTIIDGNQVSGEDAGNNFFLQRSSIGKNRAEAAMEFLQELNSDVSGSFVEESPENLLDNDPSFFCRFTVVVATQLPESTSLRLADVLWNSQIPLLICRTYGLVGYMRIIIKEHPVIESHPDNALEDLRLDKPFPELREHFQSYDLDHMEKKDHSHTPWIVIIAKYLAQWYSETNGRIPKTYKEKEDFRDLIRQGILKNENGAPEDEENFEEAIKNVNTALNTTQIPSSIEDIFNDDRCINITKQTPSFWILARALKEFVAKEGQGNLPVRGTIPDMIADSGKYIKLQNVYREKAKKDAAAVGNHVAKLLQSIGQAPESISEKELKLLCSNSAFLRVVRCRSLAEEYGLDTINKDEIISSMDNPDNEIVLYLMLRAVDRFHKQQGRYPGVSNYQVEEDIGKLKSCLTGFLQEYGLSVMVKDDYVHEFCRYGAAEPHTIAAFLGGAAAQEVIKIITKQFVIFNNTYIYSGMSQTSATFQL
PG9 binder = PG9 antibody binding by small molecule; AID 624416; inhibition, % at 6.7 µM; 360,000 compounds, 0.43% hits; TR-FRET gp120-PG9 antibody binding; in the data active = inhibition above about 8.5%
NR1D1 modulator = modulates human Rev-erb alpha binding to DNA. P20393. Rev-erbα–FITC-DNA binding, fluorescence polarization, 90 min. activity, % at 10 µM. 370,000 compounds, 0.79% hits. AID 1259318;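 active = activity above about 14%, limit read from the data; passing the limit was not always enough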;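 note: 0% = DMSO wells with 35 nM protein and 100% = DMSO wells with 750 nM protein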
NR2E3 ag-1 = agonists of human NR2E3 nuclear receptor; Q9Y5X4; CHO-S Gal4-NCOR/VP16-NR2E3 two-hybrid, luciferase; inhibition of corepressor binding, % at 3.98 µM; 360,000 compounds, 0.35% hits;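 active = inhibition above the mean of all tested compounds plus 3 SD, cut at about 70% in these data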;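 note: 0% = DMSO with NR2E3 transfected cells and 100% = cells lacking NR2E3 construct; higher means lower luciferase signal from less NR2E3 corepressor binding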
NR2E3 ag-2 = NR2E3 (human) agonism; Q9Y5X4; AID 2300; inhibition of corepressor binding, % at 4.78 µM; GST-NR2E3/biotin-RetCOR TR-FRET, 1536-well; 320,000 compounds, 0.12% hits;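 active = percent inhibition above the cutoff of mean plus 3 SD of all tested compounds, set per screening campaign, cut at about 20% in these data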;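 note: 0% = DMSO wells and 100% = biotin wells as full block of FRET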
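Material: NR2E3–RetCOR corepressor complex / Amount: 1.35 nM GST-NR2E3 / Medium: Tris pH 7.5 / Compound: single nominal compound dose of 4.8 µM / Incubation: 5 h at 4 °C / Technique: TR-FRET, Eu(K)-anti-GST donor, streptavidin-D2 acceptor, ex 340, em 617/671 nm / Read-out basis: percent loss of FRET ratio relative to control wells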
NR2E3 ag conf = confirmation of human NR2E3 agonists | CHO-S mammalian two-hybrid NR2E3-NCOR, luciferase luminescence | AID 624378 | inhibition, % at 3.98 µM | shares compounds with NR2E3 ag-1 | 2,300 compounds, 51% hits;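 active = average inhibition above a cutoff equal to the mean inhibition of all tested compounds plus one SD, cut at about 70% in these data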;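 note: 0% = DMSO in NR2E3 cells and 100% = DMSO in cells lacking NR2E3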
VP16 counter = GAL4-VP16 reporter inhibition in NR2E3 agonist counterscreen. shares compounds with NR2E3 ag-1. AID 624379. inhibition, % at 3.98 µM. CHO-S GAL4-VP16 luciferase reporter, luminescence. 2,300 compounds, 29% hits;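 active = mean inhibition above a cutoff equal to the average over all tested compounds plus one standard deviation, cut at about 70% in these data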;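 note: luciferase from a UAS reporter driven by GAL4-VP16 transactivation; 0% = DMSO with VP16-transfected cells and 100% = DMSO with cells lacking VP16; higher means less reporter light so more repression of VP16 activity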
PG9 bind confirm = confirmation of small molecules binding HIV-1 gp120 antibody PG9; shares compounds with PG9 binder; TR-FRET PG9 antibody binding, biochemical; inhibition, % at 6.7 µM; 1,500 compounds, 90% hits; AID 651571; in the data active = inhibition above about 9%
PGV04 Ab binding = PGV04 control antibody binding, counter-screen; TR-FRET PGV04 antibody-gp120 binding, biochemical; shares compounds with PG9 binder; inhibition, % at 6.7 µM; 1,500 compounds, 95% hits; AID 651604; in the data active = inhibition above about 9.5%
Neddyl inh conf = confirmation of human cullin neddylation inhibitors. shares compounds with Neddylation inh. TR-FRET cullin neddylation biochemical assay. calls only at 25 µM. 1,800 compounds, 13% hits. AID 652217; in the data active = inhibition above about 40%;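 note: neddylation substrate is the cullin 1 ring ligase complex with SKP2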
Rev-erbA confirm = Rev-erb alpha (human) modulation, hit confirmation | AID 1259319 | 3,000 compounds, 61% hits | Rev-erb alpha FITC-DNA binding, fluorescence polarization, 90 min | shares compounds with NR1D1 modulator | activation, % at 25 µM;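 active = activation at or above a set limit, or at least 3 SD above the negative control mean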;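 note: 0% = 35 nM protein with DMSO and 100% = 750 nM protein high control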
The depositor's hits bear a star; i = inactive; · = no result shown; + = active, no number. Sampled rows, rich in hits. Any-hit rate of the full collection: about 2%.

SMILES | Neddylation inh | PG9 binder | NR1D1 modulator | NR2E3 ag-1 | NR2E3 ag-2 | Neddyl inh conf | others
O=c1[nH]c(=S)[nH]c(O)c1N=Nc1ccc2c(c1)OCCO2 | i | -13 | 30* | -80 | -2 | · | Rev-erbA confirm=25*
CCCCOCCCN1C(C)=CC(=C2C(=O)NC(=S)NC2=O)C=C1C | i | -1 | 41* | -25 | 0 | · | Rev-erbA confirm=-2
COC(=O)Cn1cc(C=C2C(=O)N(C)C(=O)N(C)C2=O)c2ccccc21 | · | 24* | -1 | · | 3 | · | PG9 bind confirm=39*;PGV04 Ab binding=53*
O=C(c1ccc2c3c(cccc13)CC2)C1CCCN(Cc2ncc[nH]2)C1 (stereo unspecified) | + | -2 | -5 | 5 | 0 | i
O=C(Cn1cc(C(=O)c2ccccc2F)c2ccccc21)NCc1ccco1 | i | 17* | 1 | -1 | 8 | · | PG9 bind confirm=15*;PGV04 Ab binding=37*
O=c1cc(C(F)(F)F)c2cc3c4c(c2o1)CCCN4CCC3 | · | 2 | 0 | -20 | 2 | ·
COCCn1cc(C(=O)N2CCC3(CC2)OCCO3)c2c3ccccc3n(C)c2c1=O | + | -2 | 0 | -11 | 4 | i
O=c1[nH]c(=S)n(Cc2ccc(F)cc2)c(O)c1C=NCc1ccc2c(c1)OCO2 | i | 1 | 25* | -15 | 0 | · | Rev-erbA confirm=12
COC1C(OC(=O)c2ccc(C)[nH]2)C(O)C(Oc2ccc3c(O)c(NC(=O)c4ccc(O)c(CC=C(C)C)c4)c(=O)oc3c2Cl)OC1(C)C (stereo unspecified) | i | -1 | -3 | 81* | 2 | · | NR2E3 ag conf=-32;VP16 counter=31
Nc1ccccc1C(=O)OCCOc1ccccc1 | · | 0 | -2 | -133 | 0 | ·
CC(C)(C)Cc1nnc(NC(=O)COc2ccc(Cl)cc2Cl)o1 | · | · | 3 | · | · | ·
O=C1NC(c2cccnc2)Nc2sc3c(c21)CCCC3 (stereo unspecified) | + | -1 | -1 | -47 | -1 | i
CC12CCC(C(Br)C1=O)C2(C)C (stereo unspecified) | · | · | 1 | · | · | ·
CC1=C(O)C(=O)C=C2C1=CC=C1C2(C)CCC2(C)C3CC(C)(C(=O)O)CCC3(C)CCC12C (stereo unspecified) | i | 1 | -10 | 99* | · | · | NR2E3 ag conf=95*;VP16 counter=77*
Cc1cc2c(C(F)(F)F)cc(=O)oc2c2c1NCCC2 | i | 3 | 17* | -9 | 2 | · | Rev-erbA confirm=17*
COc1cccc(N=Nc2c(O)[nH]c(=S)[nH]c2=O)c1 | i | -10 | 5 | -24 | -1 | ·
C=CCOC(=O)c1ccccc1N | + | 0 | 1 | 6 | 0 | i
COC(=O)C1C(c2ccc(I)cc2)CC2CCC1N2C (stereo unspecified) | · | 1 | 5 | · | · | ·
O=c1n(Cl)c(=O)n(Cl)c(=O)n1Cl | · | · | 0 | · | · | ·
Oc1ccc2c3c1O[C@@H]1[C@@H](O)CC[C@@]4(O)[C@@H](C2)N(CC2CCC2)CC[C@]314 | · | · | 8 | · | · | ·
O=S(=O)(c1ccc2ccccc2c1)N1Cc2cc(Br)ccc2-n2nncc2C1 | · | -1 | 2 | · | · | ·
CCCCOC(=O)COc1cc(C)cc2oc(=O)c3c(c12)CCC3 | i | -2 | 26* | -11 | 2 | · | Rev-erbA confirm=13
COc1ccc(N=Nc2c(O)[nH]c(=S)[nH]c2=O)cc1 | i | -12 | 27* | -71 | -6 | · | Rev-erbA confirm=19*
O=c1[nH]c(O)c(N=Nc2ccc3c(c2)OCCO3)c(=O)[nH]1 | i | -8 | 22 | 69 | -2 | · | NR2E3 ag conf=42;VP16 counter=37
N#Cc1ccc(NC(=S)N2Cc3cc(Br)ccc3-n3nncc3C2)cc1 | · | 0 | -3 | · | · | ·
SMILES | Neddylation inh | PG9 binder | NR1D1 modulator | NR2E3 ag-1 | NR2E3 ag-2 | Neddyl inh conf | others
CNc1ccc(C(=O)CC(O)CCC(C)C2OC(=O)CC(O)CC(=O)CC(O)CC(O)CC(O)CC(O)CC3(O)CC(O)C(C(=O)OC)C(CC(O[C@@H]4O[C@H](C)[C@@H](O)[C@H](N)[C@@H]4O)/C=C/C=C/C=C/C=C/C=C/C=C/C=C/C2C)O3)cc1 (stereo partly specified) | · | · | 6 | · | · | ·
COP(=S)(OC)Oc1cc(Cl)c(Cl)cc1Cl | · | · | 4 | · | · | ·
CC(C)(C)CC(C)(C)c1ccc(O)cc1 | · | · | 10 | · | · | ·
COC(=O)[C@H]1C[C@@]2(C)c3ccccc3N[C@H]2N1 | · | · | 2 | · | · | ·
COc1ccc2nc(-c3ccc(CN4CCC(n5c(=O)[nH]c6cc(Cl)ccc65)CC4)cc3)c(-c3ccccc3)nc2c1 | · | 0 | -5 | · | · | ·
NC(Cc1ccc(O)cc1)C(=O)NN=Cc1ccc(N(CCCl)CCCl)cc1 (stereo unspecified) | + | -3 | -2 | -1 | · | i
CCC(C)n1c(O)c(/C=N/NC(=O)c2ccncc2)c(=O)[nH]c1=S (stereo unspecified) | + | -1 | -1 | -17 | -1 | i
COc1ccc(-n2c(=S)[nH]c3ccc(C)cc3c2=O)cc1 | i | 41* | 52* | -11 | · | · | PG9 bind confirm=35*;PGV04 Ab binding=39*;Rev-erbA confirm=19*
CCOc1ccc(-n2c(-c3ccoc3)nc3ccccc3c2=O)cc1 | i | -1 | 0 | -14 | -1 | ·
Cc1ccc(N2C(=O)NC(=O)/C(=C/c3cnn(-c4ccc(C)cc4)c3)C2=O)cc1 | i | 1 | 3 | -59 | -1 | ·
CC(CCN1CC1)=NNC(=O)Nc1cccc2ccccc12 | + | -3 | 7 | -13 | · | i
CCCCC(=O)N/N=C/c1c(O)n(-c2cccc3ccccc23)c(=O)[nH]c1=O | + | -2 | 0 | -21 | 1 | i
CCOC(=O)CC[C@@H]1CC[C@]2(CCCN(Cc3ccncc3)C2)O1 | · | · | 0 | · | · | ·
O=C1NC(=S)SC1=Cc1ccc(N(CCCl)CCCl)cc1 | i | -2 | 24* | -27 | · | · | Rev-erbA confirm=20*
